Test results reported in ChEMBL document CHEMBL4732167, “Structure based design, synthesis, and biological evaluation of imidazole derivatives targeting dihydropteroate synthase enzyme” (Bioorg Med Chem Lett, 2021).
≈ marks a conversion by molar mass, not a printed value.

Assays:
Plasmodium falciparum = experiment: Antimalarial activity against Plasmodium falciparum assessed as parasite growth inhibition; type: functional, organism-based
Aspergillus niger = experiment: Antifungal activity against Aspergillus niger MTCC 282 assessed as fungal growth inhibition; type: functional
Candida albicans = experiment: Antifungal activity against Candida albicans MTCC 227 assessed as fungal growth inhibition; type: functional
Aspergillus clavatus = experiment: Antifungal activity against Aspergillus clavatus MTCC 1323 assessed as fungal growth inhibition; type: functional
Pseudomonas aeruginosa = experiment: Antibacterial activity against Pseudomonas aeruginosa MTCC 1688 assessed as bacterial growth inhibition; type: functional
Escherichia coli = experiment: Antibacterial activity against Escherichia coli MTCC 443 assessed as bacterial growth inhibition; type: functional
Streptococcus pyogenes = experiment: Antibacterial activity against Streptococcus pyogenes MTCC 442 assessed as bacterial growth inhibition; type: functional
[1] = Antioxidant activity assessed as hydrogen peroxide radical scavenging activity at 25 ug/ml (reference value: 23.6 to 43.1 %); type: functional; settings: dose 25.0 µg/ml
Procedure, shortened: (§1)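 Hydrogen peroxide scavenging was measured across a compound series of 0, 25, 50, 75 and 100 µg/ml.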

[2] = Antioxidant activity assessed as DPPH radical scavenging activity at 25 ug/ml (reference value: 22 to 40.2 %); type: functional; settings: dose 25.0 µg/ml
Procedure, shortened: (§2)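 DPPH radical scavenging was measured at 0, 25, 50, 75 and 100 µg/ml of each compound. Ascorbic acid was the reference.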

[3] = Antioxidant activity assessed as nitric oxide radical scavenging activity at 75 ug/ml (reference value: 25.8 to 41.6 %); type: functional; settings: dose 75.0 µg/ml
Procedure, shortened: (§3)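 Nitric oxide radical scavenging was tested at 0, 25, 50, 75 and 100 µg/ml of compound.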

[4] = Antioxidant activity assessed as hydrogen peroxide radical scavenging activity at 100 ug/ml (reference value: 23.6 to 43.1 %); type: functional; settings: dose 100.0 µg/ml; procedure, shortened: as §1
[5] = Antioxidant activity assessed as hydrogen peroxide radical scavenging activity at 75 ug/ml (reference value: 23.6 to 43.1 %); type: functional; settings: dose 75.0 µg/ml; procedure, shortened: as §1
[6] = Antioxidant activity assessed as hydrogen peroxide radical scavenging activity at 50 ug/ml (reference value: 23.6 to 43.1 %); type: functional; settings: dose 50.0 µg/ml; procedure, shortened: as §1
[7] = Antioxidant activity assessed as nitric oxide radical scavenging activity at 50 ug/ml (reference value: 25.8 to 41.6 %); type: functional; settings: dose 50.0 µg/ml; procedure, shortened: as §3
[8] = Antioxidant activity assessed as DPPH radical scavenging activity at 50 ug/ml (reference value: 22 to 40.2 %); type: functional; settings: dose 50.0 µg/ml; procedure, shortened: as §2
Bacteria = experiment: Antibacterial activity against ESBL-producing bacteria assessed as bacterial growth inhibition; type: functional
Procedure, shortened: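 Values are minimum inhibitory concentrations (MIC) in µg/mL, determined at an outside microbiology laboratory.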

Staphylococcus aureus [9] = experiment: Antibacterial activity against Staphylococcus aureus MTCC 96 assessed as bacterial growth inhibition; type: functional
[10] = Antioxidant activity assessed as nitric oxide radical scavenging activity at 100 ug/ml (reference value: 25.8 to 41.6 %); type: functional; settings: dose 100.0 µg/ml; procedure, shortened: as §3
[11] = Antioxidant activity assessed as DPPH radical scavenging activity at 75 ug/ml (reference value: 22 to 40.2 %); type: functional; settings: dose 75.0 µg/ml; procedure, shortened: as §2
[12] = Antioxidant activity assessed as nitric oxide radical scavenging activity at 25 ug/ml (reference value: 25.8 to 41.6 %); type: functional; settings: dose 25.0 µg/ml; procedure, shortened: as §3
[13] = Antioxidant activity assessed as DPPH radical scavenging activity at 100 ug/ml (reference value: 22 to 40.2 %); type: functional; settings: dose 100.0 µg/ml; procedure, shortened: as §2
Staphylococcus aureus [14] = experiment: Antibacterial activity against methicillin-resistant Staphylococcus aureus assessed as inhibition of bacterial growth; type: functional
Procedure, shortened: (§4)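 Growth inhibition of the drug-resistant strain was read out as the minimum inhibitory concentration (MIC), reported in µg/mL. The same protocol was also run on an ESBL strain.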

Enterococcus = experiment: Antibacterial activity against vancomycin-resistant Enterococcus assessed as inhibition of bacterial growth; type: functional; procedure, shortened: as §4
[15] = test system: Mycobacterium tuberculosis; experiment: Antibacterial activity against Mycobacterium tuberculosis H37Rv assessed as bacterial growth inhibition; type: functional

| Compound | IC50 (Plasmodium falciparum) [µg/mL] | MFC (Aspergillus niger) [µg/mL] | MFC (Candida albicans) [µg/mL] | MFC (Aspergillus clavatus) [µg/mL] | MIC (Pseudomonas aeruginosa) [µg/mL] | MIC (Escherichia coli) [µg/mL] | MIC (Streptococcus pyogenes) [µg/mL] | Activity [1] [%] | Activity [2] [%] | Activity [3] [%] | Activity [4] [%] | Activity [5] [%] | Activity [6] [%] | Activity [7] [%] | Activity [8] [%] | MIC (Bacteria) [µg/mL] | MIC (Staphylococcus aureus [9]) [µg/mL] | Activity [10] [%] | Activity [11] [%] | Activity [12] [%] | further results |
| --- | --- | --- | --- | --- | --- | --- | --- | --- | --- | --- | --- | --- | --- | --- | --- | --- | --- | --- | --- | --- | --- |
| C=C[C@H]1CN2CC[C@H]1C[C@H]2[C@H](O)c1ccnc2ccc(OC)cc12 [QUININE] | 0.268 (≈ 0.826 µM) |  |  |  |  |  |  |  |  |  |  |  |  |  |  |  |  |  |  |  |  |
| NYSTATIN |  | 100 | 100 | 100 |  |  |  |  |  |  |  |  |  |  |  |  |  |  |  |  |  |
| CC(=O)c1c(C)nc(SCC(=O)Nc2ccc(OC(=O)c3ccc(Cl)cc3)cc2)n1-c1ccc(Cl)cc1 | 0.46 (≈ 0.83 µM) | > 1000 | > 1000 | > 1000 | 100 (≈ 180 µM) | 250 (≈ 451 µM) | 100 (≈ 180 µM) | 50.8 | 36.9 | 81.9 | 93.6 | 80 | 66.6 | 58.3 | 49.3 | 1000 (≈ 1800 µM) | 125 (≈ 225 µM) | 89.4 | 64.9 | 41.8 | Activity [13]: 84.5% |
| CC(=O)c1c(C)nc(SCC(=O)Nc2ccc(OCc3ccc(F)cc3)cc2)n1-c1ccc(Cl)cc1 | 0.73 (≈ 1.39 µM) | 1000 (≈ 1910 µM) | 1000 (≈ 1910 µM) | 1000 (≈ 1910 µM) | 25 (≈ 47.7 µM) | 50 (≈ 95.4 µM) | 100 (≈ 191 µM) | 51 | 42.9 | 84.3 | 88.1 | 74.5 | 68.4 | 58.3 | 58.6 | 62.5 (≈ 119 µM) | 100 (≈ 191 µM) | 89.5 | 67 | 50.8 | MIC (Staphylococcus aureus [14]): 125 µg/mL (≈ 239 µM); MIC (Enterococcus): 62.5 µg/mL (≈ 119 µM); Activity [13]: 91%; MIC [15]: 62.5 µg/mL (≈ 119 µM) |
| CC(=O)c1c(C)nc(SCC(=O)Nc2ccc(OC(=O)c3ccco3)cc2)n1-c1ccc(F)cc1 | 0.36 (≈ 0.729 µM) | 500 (≈ 1010 µM) | 500 (≈ 1010 µM) | 500 (≈ 1010 µM) | 250 (≈ 507 µM) | 100 (≈ 203 µM) | 250 (≈ 507 µM) | 55.9 | 34.6 | 79.6 | 85.1 | 76.5 | 64.8 | 67.4 | 48.2 | 125 (≈ 253 µM) | 500 (≈ 1010 µM) | 81.7 | 66.7 | 45.2 | MIC (Staphylococcus aureus [14]): 1000 µg/mL (≈ 2030 µM); MIC (Enterococcus): 500 µg/mL (≈ 1010 µM); Activity [13]: 82.1%; MIC [15]: 250 µg/mL (≈ 507 µM) |
| O=C(N[C@H](CO)[C@H](O)c1ccc([N+](=O)[O-])cc1)C(Cl)Cl [CHLORAMPHENICOL] |  |  |  |  | 50 (≈ 155 µM) | 50 (≈ 155 µM) | 50 (≈ 155 µM) |  |  |  |  |  |  |  |  |  | 50 (≈ 155 µM) |  |  |  |  |
| COc1ccc(-n2c(SCC(=O)Nc3ccc(OC(=O)c4ccco4)cc3)nc(C)c2C(C)=O)cc1 | 0.78 (≈ 1.54 µM) | > 1000 | 250 (≈ 495 µM) | > 1000 | 100 (≈ 198 µM) | 125 (≈ 247 µM) | 125 (≈ 247 µM) | 59.3 | 32.5 | 78.9 | 90 | 81 | 69.9 | 59.3 | 47.1 | 500 (≈ 989 µM) | 250 (≈ 495 µM) | 84.5 | 66.2 | 37.7 | MIC (Staphylococcus aureus [14]): 500 µg/mL (≈ 989 µM); MIC (Enterococcus): 250 µg/mL (≈ 495 µM); Activity [13]: 85.2%; MIC [15]: 62.5 µg/mL (≈ 124 µM) |
| COc1ccc(-n2c(SCC(=O)Nc3ccc(OCc4ccc(F)cc4)cc3)nc(C)c2C(C)=O)cc1 | 1.4 (≈ 2.69 µM) | 500 (≈ 962 µM) | 500 (≈ 962 µM) | 500 (≈ 962 µM) | 25 (≈ 48.1 µM) | 12.5 (≈ 24.1 µM) | 100 (≈ 192 µM) | 54 | 31.6 | 81.4 | 84.3 | 79.8 | 68.1 | 63.4 | 54.2 | 25 (≈ 48.1 µM) | 100 (≈ 192 µM) | 90.5 | 67.2 | 45.8 | MIC (Staphylococcus aureus [14]): 125 µg/mL (≈ 241 µM); MIC (Enterococcus): 100 µg/mL (≈ 192 µM); Activity [13]: 84.3%; MIC [15]: 50 µg/mL (≈ 96.2 µM) |
| GENTAMICIN |  |  |  |  | 1 | 0.05 | 0.5 |  |  |  |  |  |  |  |  |  | 0.25 |  |  |  |  |
